The values that follow come from ChEMBL document CHEMBL4321879, “Novel Class of Colony-Stimulating Factor 1 Receptor Kinase Inhibitors Based on an o-Aminopyridyl Alkynyl Scaffold as Potential Treatment for Inflammatory Disorders” (J Med Chem, 2020).

The target in assay [1] is T1, Fibroblast growth factor receptor 2 (Homo sapiens, UniProt P21802). As to the kind of experiment: Inhibition of recombinant human N-terminal His6-tagged FGFR2 (456 to 770 residues) expressed in baculovirus infected Sf21 insect cells using poly (Glu, Tyr)4:1 as substrate measured after 1 hr by ELISA. Put shortly:
(§1)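 Recombinant kinase was incubated with compound in reaction buffer containing 5 μM ATP, in wells precoated with poly(Glu,Tyr) 4:1, for 1 h at 37 °C. Phosphorylation was detected by ELISA.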

Assay [2] has as its target Fibroblast growth factor receptor 3 (Homo sapiens, UniProt P22607). As to the kind of experiment: Inhibition of recombinant human N-terminal His6-tagged FGFR3 (447 to 761 residues) expressed in baculovirus infected Sf21 insect cells using poly (Glu, Tyr)4:1 as substrate measured after 1 hr by ELISA. Put shortly: as §1
On the technique in general: An ELISA detects its analyte on a solid surface through an enzyme-linked reagent.

The target of assay [3] is Fibroblast growth factor receptor 4 (Homo sapiens, UniProt P22455). As to the kind of experiment: Inhibition of recombinant human N-terminal His6-tagged FGFR4 (442 to 755 residues) expressed in baculovirus infected Sf21 insect cells using poly (Glu, Tyr)4:1 as substrate measured after 1 hr by ELISA. Put shortly:
(§2)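 ELISA kinase assay: recombinant kinase added to wells precoated with poly(Glu,Tyr)4:1 and incubated with compound in reaction buffer containing 5 μM ATP, 37 °C for 1 h; wells then washed before antibody detection.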

Assay [4] addresses Vascular endothelial growth factor receptor 1 (Homo sapiens) (UniProt P17948). As to the kind of experiment: Inhibition of recombinant human VEGFR1 expressed in Spodoptera frugiperda insect cells at 1000 nM using poly (Glu, Tyr)4:1 as substrate measured after 1 hr by ELISA relative to control. Put shortly: as §2
For assay [5], the target named is Vascular endothelial growth factor receptor 3 (Homo sapiens) (UniProt P35916). The assay is described as follows: Inhibition of recombinant VEGFR3 (unknown origin) at 1000 nM using poly (Glu, Tyr)4:1 as substrate measured after 1 hr by ELISA relative to control. In a few lines:
as §1

Assay [6] has as its target Platelet-derived growth factor receptor alpha (Homo sapiens) (UniProt P16234). The assay is described as follows: Inhibition of recombinant human N-terminal His6-tagged PDGFRalpha (550 to end residues) expressed in baculovirus infected Sf21 insect cells at 1000 nM using poly (Glu, Tyr)4:1 as substrate measured after 1 hr by ELISA relative to control. Put shortly: as §2

Assay [7] deals with Platelet-derived growth factor receptor beta (Homo sapiens) (UniProt P09619). As to the kind of experiment: Inhibition of recombinant human N-terminal His6-tagged PDGFRbeta (557 to end residues) expressed in baculovirus infected Sf21 insect cells at 1000 nM using poly (Glu, Tyr)4:1 as substrate measured after 1 hr by ELISA relative to control. Put shortly:
as §2

The target in assay [8] is Receptor tyrosine-protein kinase erbB-2 (Homo sapiens) (UniProt P04626). As to the kind of experiment: Inhibition of recombinant Erbb2 (unknown origin) at 1000 nM using poly (Glu, Tyr)4:1 as substrate measured after 1 hr by ELISA relative to control. Put shortly: as §1
Assay [9] addresses Receptor tyrosine-protein kinase erbB-4 (Homo sapiens) (UniProt Q15303). The assay is described as follows: Inhibition of recombinant human N-terminal His6-tagged Erbb4 (706 to 991 residues) expressed in baculovirus infected Sf21 insect cells at 1000 nM using poly (Glu, Tyr)4:1 as substrate measured after 1 hr by ELISA relative to control. Put shortly:
as §1

Assay [10] concerns the target T1, Fibroblast growth factor receptor 2. As to the kind of experiment: Inhibition of recombinant human N-terminal His6-tagged FGFR2 (456 to 770 residues) expressed in baculovirus infected Sf21 insect cells at 1000 nM using poly (Glu, Tyr)4:1 as substrate measured after 1 hr by ELISA relative to control. In a few lines:
as §1

For assay [11], the target named is Focal adhesion kinase 1 (Homo sapiens) (UniProt Q05397). As to the kind of experiment: Inhibition of recombinant human N-terminal His6-tagged FAK (411 to 686 residues) expressed in baculovirus infected Sf21 insect cells at 1000 nM using poly (Glu, Tyr)4:1 as substrate measured after 1 hr by ELISA relative to control. In a few lines: as §1
In assay [12] the target is Proto-oncogene tyrosine-protein kinase receptor Ret (Homo sapiens) (UniProt P07949). As to the kind of experiment: Inhibition of recombinant human N-terminal GST-tagged RET (658 to end residues) expressed in baculovirus infected Sf21 insect cells at 100 nM using poly (Glu, Tyr)4:1 as substrate measured after 1 hr by ELISA relative to control. In a few lines: as §1
Assay [13] concerns the target Epidermal growth factor receptor (Homo sapiens) (UniProt P00533). As to the kind of experiment: Inhibition of recombinant human N-terminal GST-tagged EGFR (696 to end residues) expressed in baculovirus infected Sf21 insect cells at 100 nM using poly (Glu, Tyr)4:1 as substrate measured after 1 hr by ELISA relative to control. Put shortly: as §1
In assay [14] the target is Proto-oncogene tyrosine-protein kinase Src (Homo sapiens) (UniProt P12931). As to the kind of experiment: Inhibition of recombinant human full-length N-terminal His6-tagged Src expressed in Sf21 insect cells at 100 nM using poly (Glu, Tyr)4:1 as substrate measured after 1 hr by ELISA relative to control. Put shortly: as §2
Assay [15] addresses Receptor tyrosine-protein kinase erbB-2 (Homo sapiens) (UniProt P04626). As to the kind of experiment: Inhibition of recombinant Erbb2 (unknown origin) at 100 nM using poly (Glu, Tyr)4:1 as substrate measured after 1 hr by ELISA relative to control. In a few lines:
as §1

The target of assay [16] is Receptor tyrosine-protein kinase erbB-4 (Homo sapiens) (UniProt Q15303). The assay is described as follows: Inhibition of recombinant human N-terminal His6-tagged Erbb4 (706 to 991 residues) expressed in baculovirus infected Sf21 insect cells at 100 nM using poly (Glu, Tyr)4:1 as substrate measured after 1 hr by ELISA relative to control. In a few lines: as §1
In assay [17] the target is Focal adhesion kinase 1 (Homo sapiens) (UniProt Q05397). The assay is described as follows: Inhibition of recombinant human N-terminal His6-tagged FAK (411 to 686 residues) expressed in baculovirus infected Sf21 insect cells at 100 nM using poly (Glu, Tyr)4:1 as substrate measured after 1 hr by ELISA relative to control. Put shortly: as §1
Assay [18] deals with Vascular endothelial growth factor receptor 2 (Homo sapiens) (UniProt P35968). The assay is described as follows: Inhibition of recombinant human VEGFR2 (D1-7) expressed in Spodoptera frugiperda insect cells at 10 nM using poly (Glu, Tyr)4:1 as substrate measured after 1 hr by ELISA relative to control. In a few lines:
as §2

In assay [19] the target is Tyrosine-protein kinase ABL1 (Homo sapiens) (UniProt P00519). The assay is described as follows: Inhibition of recombinant human N-terminal His6-tagged Abl (27 to end residues) expressed in baculovirus infected Sf21 insect cells at 10 nM using poly (Glu, Tyr)4:1 as substrate measured after 1 hr by ELISA relative to control. Put shortly: as §1
The target in assay [20] is Macrophage colony-stimulating factor 1 receptor (Mus musculus) (UniProt P09581). The assay is described as follows: Inhibition of CSF1R in CSF1-stimulated mouse RAW264.7 cells assessed as reduction in CSF1R phosphorylation preincubated for 6 hrs followed by CSF1 stimulation and measured after 20 mins by Western blot analysis. It counts as cell-based. In a few lines: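 RAW264.7 cells were plated in six-well plates overnight, treated with compound for 6 h, then stimulated with CSF-1 100 ng/mL for 20 min. Lysates were normalized by BCA, run on 10% SDS-PAGE, and blotted with antibodies to phospho-CSF1R (Tyr723), CSF1R, phospho-Akt (Ser473), Akt and actin.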
(In general: In western blotting, separated proteins are transferred to a membrane and probed.)

The structures appear in SMILES notation.

Focal adhesion kinase 1 (Homo sapiens), sequence (Q05397 2-1052 limits assumed): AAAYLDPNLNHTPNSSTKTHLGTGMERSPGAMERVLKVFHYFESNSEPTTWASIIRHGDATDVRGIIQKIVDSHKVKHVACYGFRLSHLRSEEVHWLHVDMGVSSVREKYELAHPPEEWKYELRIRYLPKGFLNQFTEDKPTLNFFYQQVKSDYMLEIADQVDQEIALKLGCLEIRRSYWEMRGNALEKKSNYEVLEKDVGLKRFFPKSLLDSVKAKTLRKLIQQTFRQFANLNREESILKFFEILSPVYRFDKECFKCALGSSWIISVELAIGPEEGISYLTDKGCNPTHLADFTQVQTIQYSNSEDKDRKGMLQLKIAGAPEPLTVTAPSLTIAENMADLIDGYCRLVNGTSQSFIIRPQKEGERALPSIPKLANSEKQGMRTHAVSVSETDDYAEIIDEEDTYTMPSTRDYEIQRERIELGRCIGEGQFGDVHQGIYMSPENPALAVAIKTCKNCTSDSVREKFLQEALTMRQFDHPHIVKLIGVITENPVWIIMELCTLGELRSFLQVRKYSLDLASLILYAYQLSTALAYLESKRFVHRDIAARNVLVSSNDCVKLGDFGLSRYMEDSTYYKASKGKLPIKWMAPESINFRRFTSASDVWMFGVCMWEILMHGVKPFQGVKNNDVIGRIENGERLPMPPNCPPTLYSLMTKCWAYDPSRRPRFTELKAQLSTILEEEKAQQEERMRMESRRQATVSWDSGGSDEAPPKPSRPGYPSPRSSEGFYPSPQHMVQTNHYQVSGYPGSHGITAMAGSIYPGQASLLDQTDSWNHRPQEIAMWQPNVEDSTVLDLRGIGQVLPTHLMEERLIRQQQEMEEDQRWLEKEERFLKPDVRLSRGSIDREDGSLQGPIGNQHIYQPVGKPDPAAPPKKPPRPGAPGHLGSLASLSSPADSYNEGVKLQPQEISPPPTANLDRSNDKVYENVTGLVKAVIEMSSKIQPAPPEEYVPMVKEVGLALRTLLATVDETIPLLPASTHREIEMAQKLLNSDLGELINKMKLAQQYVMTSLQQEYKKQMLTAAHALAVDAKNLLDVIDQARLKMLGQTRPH
Receptor tyrosine-protein kinase erbB-2 (Homo sapiens), sequence (P04626 whole entry, the tested form may be a part): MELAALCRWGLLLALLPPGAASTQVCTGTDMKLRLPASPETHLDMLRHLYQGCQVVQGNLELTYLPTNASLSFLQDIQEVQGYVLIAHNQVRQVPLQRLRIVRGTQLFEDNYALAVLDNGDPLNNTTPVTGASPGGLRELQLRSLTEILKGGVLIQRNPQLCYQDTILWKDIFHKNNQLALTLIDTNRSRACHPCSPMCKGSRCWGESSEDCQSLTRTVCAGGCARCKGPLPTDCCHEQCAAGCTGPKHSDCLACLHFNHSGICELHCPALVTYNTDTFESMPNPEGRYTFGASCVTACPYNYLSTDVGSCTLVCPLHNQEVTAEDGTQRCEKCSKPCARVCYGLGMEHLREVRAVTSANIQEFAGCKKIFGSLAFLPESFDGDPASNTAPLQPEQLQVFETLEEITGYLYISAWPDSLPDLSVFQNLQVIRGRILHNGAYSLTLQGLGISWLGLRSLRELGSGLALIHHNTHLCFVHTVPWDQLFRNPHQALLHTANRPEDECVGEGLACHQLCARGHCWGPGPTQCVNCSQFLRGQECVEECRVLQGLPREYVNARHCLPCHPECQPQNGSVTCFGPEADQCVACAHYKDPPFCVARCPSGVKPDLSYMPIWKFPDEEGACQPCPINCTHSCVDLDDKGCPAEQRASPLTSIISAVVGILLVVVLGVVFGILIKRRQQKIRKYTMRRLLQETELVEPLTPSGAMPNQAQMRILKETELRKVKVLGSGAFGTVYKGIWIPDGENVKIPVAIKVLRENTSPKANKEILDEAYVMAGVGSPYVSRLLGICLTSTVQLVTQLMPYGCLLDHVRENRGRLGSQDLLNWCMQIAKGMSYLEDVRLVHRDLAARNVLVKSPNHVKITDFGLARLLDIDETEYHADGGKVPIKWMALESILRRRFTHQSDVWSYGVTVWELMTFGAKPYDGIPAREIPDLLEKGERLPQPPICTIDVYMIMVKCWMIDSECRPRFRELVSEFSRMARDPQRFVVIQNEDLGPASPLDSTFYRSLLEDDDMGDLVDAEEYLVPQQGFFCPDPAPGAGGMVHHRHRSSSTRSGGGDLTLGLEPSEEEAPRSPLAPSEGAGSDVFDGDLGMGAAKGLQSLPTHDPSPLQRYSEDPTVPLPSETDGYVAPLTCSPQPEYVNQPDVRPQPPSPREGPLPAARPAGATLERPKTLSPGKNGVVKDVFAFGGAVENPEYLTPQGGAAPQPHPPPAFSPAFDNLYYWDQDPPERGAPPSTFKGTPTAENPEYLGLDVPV
Receptor tyrosine-protein kinase erbB-4 (Homo sapiens), sequence (Q15303 whole entry, the tested form may be a part): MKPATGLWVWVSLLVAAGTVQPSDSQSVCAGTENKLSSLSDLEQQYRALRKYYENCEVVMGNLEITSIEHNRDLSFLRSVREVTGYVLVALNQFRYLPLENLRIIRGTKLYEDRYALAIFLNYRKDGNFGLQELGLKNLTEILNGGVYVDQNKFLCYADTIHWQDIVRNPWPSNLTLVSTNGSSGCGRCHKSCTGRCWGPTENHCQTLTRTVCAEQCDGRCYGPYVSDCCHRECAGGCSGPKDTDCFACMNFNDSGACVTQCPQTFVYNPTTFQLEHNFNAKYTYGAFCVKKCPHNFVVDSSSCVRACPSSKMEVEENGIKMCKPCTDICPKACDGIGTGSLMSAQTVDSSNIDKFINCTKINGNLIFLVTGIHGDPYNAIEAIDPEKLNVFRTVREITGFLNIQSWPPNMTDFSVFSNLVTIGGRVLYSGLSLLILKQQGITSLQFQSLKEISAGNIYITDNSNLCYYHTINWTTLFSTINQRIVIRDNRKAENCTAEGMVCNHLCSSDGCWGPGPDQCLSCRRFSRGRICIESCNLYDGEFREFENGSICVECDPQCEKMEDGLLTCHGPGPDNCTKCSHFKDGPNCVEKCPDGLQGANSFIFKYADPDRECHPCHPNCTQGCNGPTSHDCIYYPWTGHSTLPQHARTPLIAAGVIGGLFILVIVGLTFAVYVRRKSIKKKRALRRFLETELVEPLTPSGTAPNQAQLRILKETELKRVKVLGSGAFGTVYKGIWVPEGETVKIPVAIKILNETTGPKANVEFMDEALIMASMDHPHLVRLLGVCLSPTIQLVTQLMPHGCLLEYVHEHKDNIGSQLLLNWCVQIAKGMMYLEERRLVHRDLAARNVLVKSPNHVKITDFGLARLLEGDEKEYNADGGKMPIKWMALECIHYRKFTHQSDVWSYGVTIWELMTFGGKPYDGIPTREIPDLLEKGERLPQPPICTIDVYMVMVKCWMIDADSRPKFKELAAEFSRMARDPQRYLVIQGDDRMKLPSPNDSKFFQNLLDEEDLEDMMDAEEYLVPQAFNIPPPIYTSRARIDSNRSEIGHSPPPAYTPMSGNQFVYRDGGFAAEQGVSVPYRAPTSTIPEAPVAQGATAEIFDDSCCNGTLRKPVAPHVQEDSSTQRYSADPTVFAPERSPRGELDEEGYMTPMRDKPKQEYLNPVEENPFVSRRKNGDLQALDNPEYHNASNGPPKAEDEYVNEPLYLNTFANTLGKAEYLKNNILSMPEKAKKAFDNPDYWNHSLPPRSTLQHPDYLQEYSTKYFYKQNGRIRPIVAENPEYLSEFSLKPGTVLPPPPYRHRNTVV
Fibroblast growth factor receptor 3, sequence (P22607 whole entry, the tested form may be a part): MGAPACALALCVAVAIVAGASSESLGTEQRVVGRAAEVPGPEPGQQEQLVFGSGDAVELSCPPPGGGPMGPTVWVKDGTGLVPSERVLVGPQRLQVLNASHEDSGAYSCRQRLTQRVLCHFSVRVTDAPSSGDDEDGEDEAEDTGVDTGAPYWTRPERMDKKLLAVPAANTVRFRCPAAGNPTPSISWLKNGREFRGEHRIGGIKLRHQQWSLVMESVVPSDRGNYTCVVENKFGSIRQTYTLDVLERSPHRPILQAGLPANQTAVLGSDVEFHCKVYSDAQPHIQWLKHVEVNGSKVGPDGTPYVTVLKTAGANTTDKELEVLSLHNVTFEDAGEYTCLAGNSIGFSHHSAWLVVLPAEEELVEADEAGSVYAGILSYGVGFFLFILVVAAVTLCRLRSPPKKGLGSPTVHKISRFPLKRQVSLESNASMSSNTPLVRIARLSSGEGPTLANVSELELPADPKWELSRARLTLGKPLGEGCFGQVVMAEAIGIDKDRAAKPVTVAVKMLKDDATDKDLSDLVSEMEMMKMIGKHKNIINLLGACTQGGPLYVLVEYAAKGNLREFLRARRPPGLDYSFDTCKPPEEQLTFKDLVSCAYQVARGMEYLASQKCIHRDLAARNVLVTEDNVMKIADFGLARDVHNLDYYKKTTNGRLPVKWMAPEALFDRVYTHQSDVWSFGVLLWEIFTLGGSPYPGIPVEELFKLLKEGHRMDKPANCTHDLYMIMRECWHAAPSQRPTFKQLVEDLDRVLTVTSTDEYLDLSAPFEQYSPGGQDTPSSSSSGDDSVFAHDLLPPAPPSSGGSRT
Proto-oncogene tyrosine-protein kinase Src (Homo sapiens), sequence (P12931 2-536 limits assumed): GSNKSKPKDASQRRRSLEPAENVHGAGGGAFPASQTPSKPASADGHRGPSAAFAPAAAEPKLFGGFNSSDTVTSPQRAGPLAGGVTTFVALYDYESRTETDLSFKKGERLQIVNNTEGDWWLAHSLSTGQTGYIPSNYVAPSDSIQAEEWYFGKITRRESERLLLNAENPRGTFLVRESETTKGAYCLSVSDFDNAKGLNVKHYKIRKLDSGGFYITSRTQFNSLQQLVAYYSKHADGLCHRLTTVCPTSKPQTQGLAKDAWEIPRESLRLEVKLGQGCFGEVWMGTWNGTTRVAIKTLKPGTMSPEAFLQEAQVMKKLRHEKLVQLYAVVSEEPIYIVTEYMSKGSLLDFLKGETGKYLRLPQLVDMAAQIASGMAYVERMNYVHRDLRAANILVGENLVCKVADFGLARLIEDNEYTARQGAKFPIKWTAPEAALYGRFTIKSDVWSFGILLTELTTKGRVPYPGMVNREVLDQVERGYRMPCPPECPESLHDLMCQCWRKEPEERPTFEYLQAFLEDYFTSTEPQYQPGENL

For `Cc1ccc(C(=O)Nc2ccc(Cl)cc2)cc1C#Cc1cc(-c2cnn(C)c2)cnc1N`, the IC50 in assay [1], in [2] and in assay [3] was over 1000 nM each time. The inhibition (as a rule, how much of the control response was suppressed) is 89.8% in assay [4]; 100% in [5]; 92.6% in assay [6]; 87.9% in assay [7]; 9.5% in assay [8]; 1.6% in [9]. Moreover, the inhibition in assay [10] was found to be 20.7%; in [11], 10.8%; in assay [12] it was 77.6%; in [13], 7.4%; in [14], 61.7%; in assay [15], 8.8%. Further, the inhibition was 6.6% in assay [16]; 14.7% in assay [17]; 23.2% in assay [18]; 0% in assay [19]; “Dose-dependent effect” in [20].
